Results reported in ChEMBL document CHEMBL1129350, “Hypoxia-selective antitumor agents. 13. Effects of acridine substitution on the hypoxia-selective cytotoxicity and metabolic reduction of the bis-bioreductive agent nitracrine N-oxide” (J Med Chem, 1996).
pIC50: −log10 of the molar value.

Assays:
[1] = Air/N2 ratio = C10(air)/C10(nitrogen)
How it was run: (§1)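 Plateau-phase AA8 cells at 10⁶/mL in magnetically stirred 10 mL suspensions in αMEM with 5% fetal calf serum, continuously gassed with 5% CO₂ in air or N₂. Cells and drug solutions were pre-equilibrated under the gas phase for 60 min before mixing, then exposed for 1 h. Clonogenic survival was read as plating efficiency. C10 is the concentration lowering plating efficiency to 10% of concurrent untreated controls. The air/N₂ ratio is C10(air)/C10(N₂).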

[2] = Inhibitory activity against aerobic growth of UV4cells, Hypersensitivity factor is the ratio of IC50(AA8) to IC50(UV4).; type: functional
How it was run: (§2)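 Growth inhibition: 200 log-phase AA8 or 300 UV4 cells were seeded per well. One day later they were exposed to drug for 18 h under aerobic conditions (5% CO₂) in αMEM with 5% fetal calf serum. Cell mass was measured as protein by methylene blue staining 72–78 h after drug removal. IC50 is the concentration reducing cell mass to 50% of the mean of eight controls on the same plate. HF is IC50(AA8)/IC50(UV4).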

[3] = test system: CHO-AA8; assay: Concentration needed to reduce cell survival to 10% of control values, using 1 hour exposure of plateau phase AA8 cells at 10e6 cells/ml; type: functional, Cricetulus griseus; how it was run: as §1
[4] = test system: CHO-AA8; assay: Inhibitory activity against aerobic growth of AA8 cells.; type: functional, cell-based; conditions: Cricetulus griseus; how it was run: as §2
[5] = test system: Mus musculus; assay: Maximum tolerated ip dose for male C3H/HeN mice.; type: functional
How it was run: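 Compounds formulated in water, injected ip at 0.01 mL/g into male C3H/HeN mice (20–25 g); groups of six mice, dose increments of 1.33-fold, observed 28 days. MTD taken as highest dose causing no deaths or unacceptable morbidity.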

[6] = test system: EMT6 (Mus musculus); assay: Concentration resulting in 10% survival in dissociated EMT6 spheroid cell suspension
[7] = Spheroid resistance factor which is defined as the ratio C10 (intact)/ C10 (dissociated) EMT6 cells; type: functional
How it was run: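 EMT6/Ak spheroids were grown in αMEM with 10% FBS in spinner flasks to about 1000–1400 μm diameter. For dissociated cells, spheroids were treated with pronase 0.5 mg/mL and DNAase I 1 mg/mL for 30 min at 37 °C, washed, then exposed to drug for 1 h. Intact spheroids were exposed at 1 spheroid/mL in stirred vials for 1 h before dissociation and plating. Both exposures used about 2 × 10⁵ cells/mL, 5% CO₂/20% O₂, 37 °C. C10 was interpolated from at least four concentrations per survival curve. SRF is C10(intact)/C10(dissociated). Results are mean ± SEM of independent experiments.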

Row | Structure (SMILES) | Ratio [1] | Ratio [2] | C10 [3] | pIC50 [4] | MTD [5] | C10 [6] | Ratio [7]
1 | COc1cc(OC)c2nc3ccccc3c(NCCC[N+](C)(C)[O-])c2c1[N+](=O)[O-] | 1.2 | 0.9 | 20000 µM | 2.71 | 800 µM/kg | – | –
2 | COc1cccc2c(NCCC[N+](C)(C)[O-])c3c([N+](=O)[O-])ccc(OC)c3nc12 | 2770 | 14 | 59000 µM | 3.82 | 450 µM/kg | – | –
3 | C[N+](C)([O-])CCCNc1c2ccccc2nc2cccc([N+](=O)[O-])c12 | 820 | 15 | 61 µM | 5.57 | 15 µM/kg | 1.9 µM | 7
4 | CN(C)CCCNc1c2ccccc2nc2cccc([N+](=O)[O-])c12 [NITRACRINE] | 5.1 | 15 | 0.4 µM | – | 0.3 µM/kg | 0.11 µM | 10.7
5 | Cc1cccc2c(NCCC[N+](C)(C)[O-])c3c([N+](=O)[O-])ccc(C)c3nc12 | 54 | 32 | 60 µM | 5.17 | 15 µM/kg | – | –
6 | COc1ccc2nc3ccccc3c(NCCCN(C)C)c2c1[N+](=O)[O-] | – | 4.6 | >60 µM | 5.54 | – | – | –
7 | Cc1cccc2c(NCCCN(C)C)c3c([N+](=O)[O-])ccc(C)c3nc12 | 11 | 22 | 9.6 µM | 6.72 | 20 µM/kg | – | –
8 | Cc1ccc([N+](=O)[O-])c2c(NCCC[N+](C)(C)[O-])c3ccccc3nc12 | 150 | 29 | 47 µM | 5.27 | 15 µM/kg | – | –
9 | COc1ccc([N+](=O)[O-])c2c(NCCCN(C)C)c3ccccc3nc12 | 11 | 14 | 16 µM | 6.33 | 15 µM/kg | 1.7 µM | 7.7
10 | Cc1ccc([N+](=O)[O-])c2c(NCCCN(C)C)c3ccccc3nc12 | 6.9 | 13 | 1.5 µM | 7.28 | 0.2 µM/kg | – | –
11 | COc1ccc([N+](=O)[O-])c2c(NCCC[N+](C)(C)[O-])c3ccccc3nc12 | 1250 | 43 | 15700 µM | 3.89 | 100 µM/kg | 300 µM | 1.9
12 | COc1ccc2nc3ccccc3c(NCCC[N+](C)(C)[O-])c2c1[N+](=O)[O-] | – | – | >300 µM | 4.08 | 300 µM/kg | – | –
13 | COc1cc(OC)c2nc3ccccc3c(NCCCN(C)C)c2c1[N+](=O)[O-] | 2.3 | 1.3 | 500 µM | 4.33 | 300 µM/kg | – | –
14 | COc1cccc2c(NCCCN(C)C)c3c([N+](=O)[O-])ccc(OC)c3nc12 | 14 | 11 | 47 µM | 6.29 | 100 µM/kg | – | –
